ChEMBL document CHEMBL1144800, “Synthesis and antimicrobial properties of monensin A esters” (2008)
Converted amounts (≈) assume the structure as drawn. The source made the active and inactive calls. The calls are words filed in the database; no cut-off is given here.

Legend:
Staphylococcus aureus [1] = experiment: Antibacterial activity against Staphylococcus aureus NCTC 4163 at 400 ug/disc after 18 hrs by disc diffusion assay; assay type: functional; conditions: NCTC 4163, 18 h, read-out: IZ
Method in brief: (§1)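 Disc diffusion on Mueller–Hinton II agar per CLSI guidelines. Compound in ethanol applied to 9 mm filter paper discs at 400 µg per disc, then dried and placed on the agar surface. Growth inhibition zone diameter read after 18 h at 35 °C.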

Candida parapsilosis [2] = experiment: Antifungal activity against Candida parapsilosis ATCC 22019 after 24 hrs by serial agar dilution method; assay type: functional; conditions: Lodderomyces parapsilosis, ATCC 22019, 24 h
Method in brief: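 Twofold serial agar dilution per CLSI on RPMI agar with 2% glucose. Agents were dissolved in DMSO and tested at 3.125–400 µg/ml in the solid medium, with a DMSO control. Final inoculum was 10^4 CFU/mL.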

Micrococcus luteus [3] = experiment: Antibacterial activity against Micrococcus luteus ATCC 9341 at 400 ug/disc after 18 hrs by disc diffusion assay; assay type: functional; conditions: ATCC 9341, 18 h, read-out: IZ; method in brief: as §1
Candida albicans [4] = experiment: Antifungal activity against Candida albicans ATCC 10231 after 24 hrs by serial agar dilution method; assay type: functional; conditions: ATCC 10231, 24 h
Method in brief: (§2)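 Yeast MIC by twofold serial agar dilution on RPMI agar with 2% glucose (CLSI), run only for compounds that gave an inhibition zone in disc assay. Compounds in DMSO, 3.125–400 µg/ml in agar. Final inoculum 10^4 CFU/ml. […] Fluconazole and DMSO controls included.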

Pseudomonas aeruginosa [5] = experiment: Antibacterial activity against Pseudomonas aeruginosa ATCC 27853 at 400 ug/disc after 18 hrs by disc diffusion assay; assay type: functional, organism-based; method in brief: as §1
Escherichia coli [6] = experiment: Antibacterial activity against Escherichia coli ATCC 10538 at 400 ug/disc after 18 hrs by disc diffusion assay; assay type: functional, organism-based; method in brief: as §1
Candida parapsilosis [7] = experiment: Antifungal activity against Candida parapsilosis ATCC 22019 at 400 ug/disc after 24 hrs by disc diffusion assay; assay type: functional
Method in brief: (§3)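 Disc diffusion on RPMI agar with 2% glucose per CLSI guidelines. Discs 9 mm filter paper, loaded from ethanol solution with 400 µg compound, dried before placing on the agar. Inhibition zone diameter read after incubation at 35 °C. Fluconazole control at 25 µg per disc.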

Micrococcus luteus [8] = experiment: Antibacterial activity against Micrococcus luteus ATCC 10240 after 18 hrs by serial agar dilution method; assay type: functional; conditions: ATCC 10240, 18 h
Method in brief: (§4)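 MIC by twofold serial agar dilution in Mueller–Hinton II agar per CLSI, run only for compounds that gave an inhibition zone in disc assay. Compounds dissolved in DMSO, tested at 3.125–400 µg/ml in agar. Final inoculum 10^4 CFU/ml. […] DMSO control included.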

Escherichia coli [9] = experiment: Antibacterial activity against Escherichia coli ATCC 25922 at 400 ug/disc after 18 hrs by disc diffusion assay; assay type: functional, organism-based; method in brief: as §1
Escherichia coli [10] = experiment: Antibacterial activity against Escherichia coli NCTC 8196 at 400 ug/disc after 18 hrs by disc diffusion assay; assay type: functional, organism-based; method in brief: as §1
Candida albicans [11] = experiment: Antifungal activity against Candida albicans ATCC 90028 at 400 ug/disc after 24 hrs by disc diffusion assay; assay type: functional; method in brief: as §3
Proteus vulgaris = experiment: Antibacterial activity against Proteus vulgaris NCTC 4635 at 400 ug/disc after 18 hrs by disc diffusion assay; assay type: functional, organism-based; method in brief: as §1
Staphylococcus aureus [12] = experiment: Antibacterial activity against Staphylococcus aureus ATCC 29213 after 18 hrs by serial agar dilution method; assay type: functional; conditions: ATCC 29213, 18 h; method in brief: as §4
[13] = system: Staphylococcus epidermidis; experiment: Antibacterial activity against Staphylococcus epidermidis ATCC 12228 after 18 hrs by serial agar dilution method; assay type: functional; conditions: ATCC 12228, 18 h; method in brief: as §4
Staphylococcus aureus [14] = experiment: Antibacterial activity against Staphylococcus aureus ATCC 6538 after 18 hrs by serial agar dilution method; assay type: functional; conditions: ATCC 6538, 18 h; method in brief: as §4
Bacillus cereus [15] = experiment: Antibacterial activity against Bacillus cereus ATCC 11778 after 18 hrs by serial agar dilution method; assay type: functional; conditions: ATCC 11778, 18 h; method in brief: as §4
[16] = system: Staphylococcus epidermidis; experiment: Antibacterial activity against Staphylococcus epidermidis ATCC 12228 at 400 ug/disc after 18 hrs by disc diffusion assay; assay type: functional; conditions: ATCC 12228, 18 h, read-out: IZ; method in brief: as §1
Enterococcus hirae [17] = experiment: Antibacterial activity against Enterococcus hirae ATCC 10541 at 400 ug/disc after 18 hrs by disc diffusion assay; assay type: functional; method in brief: as §1
Staphylococcus aureus [18] = experiment: Antibacterial activity against Staphylococcus aureus ATCC 6538 at 400 ug/disc after 18 hrs by disc diffusion assay; assay type: functional; conditions: ATCC 6538, 18 h, read-out: IZ; method in brief: as §1
Pseudomonas aeruginosa [19] = experiment: Antibacterial activity against Pseudomonas aeruginosa ATCC 15442 at 400 ug/disc after 18 hrs by disc diffusion assay; assay type: functional, organism-based; method in brief: as §1
Micrococcus luteus [20] = experiment: Antibacterial activity against Micrococcus luteus ATCC 9341 after 18 hrs by serial agar dilution method; assay type: functional; conditions: ATCC 9341, 18 h; method in brief: as §4
Enterococcus hirae [21] = experiment: Antibacterial activity against Enterococcus hirae ATCC 10541 after 18 hrs by serial agar dilution method; assay type: functional; conditions: ATCC 10541, 18 h
Method in brief: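 Twofold serial agar dilution MIC in Mueller–Hinton II agar (CLSI), run only for compounds that gave an inhibition zone in disc assay. DMSO solutions tested at 3.125–400 µg/ml in agar. Final inoculum 10^5 CFU/ml. Read after 18 h at 35 °C. DMSO control included.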

Pseudomonas aeruginosa [22] = experiment: Antibacterial activity against Pseudomonas aeruginosa NCTC 6749 at 400 ug/disc after 18 hrs by disc diffusion assay; assay type: functional, organism-based; method in brief: as §1
Micrococcus luteus [23] = experiment: Antibacterial activity against Micrococcus luteus ATCC 10240 at 400 ug/disc after 18 hrs by disc diffusion assay; assay type: functional; conditions: ATCC 10240, 18 h, read-out: IZ; method in brief: as §1
Staphylococcus aureus [24] = experiment: Antibacterial activity against Staphylococcus aureus ATCC 25923 after 18 hrs by serial agar dilution method; assay type: functional; conditions: ATCC 25923, 18 h; method in brief: as §4
Bacillus subtilis [25] = experiment: Antibacterial activity against Bacillus subtilis ATCC 6633 after 18 hrs by serial agar dilution method; assay type: functional; conditions: ATCC 6633, 18 h; method in brief: as §4
Candida albicans [26] = experiment: Antifungal activity against Candida albicans ATCC 10231 at 400 ug/disc after 24 hrs by disc diffusion assay; assay type: functional; method in brief: as §3
Bacillus subtilis [27] = experiment: Antibacterial activity against Bacillus subtilis ATCC 6633 at 400 ug/disc after 18 hrs by disc diffusion assay; assay type: functional; conditions: ATCC 6633, 18 h, read-out: IZ; method in brief: as §1
Staphylococcus aureus [28] = experiment: Antibacterial activity against Staphylococcus aureus ATCC 29213 at 400 ug/disc after 18 hrs by disc diffusion assay; assay type: functional; conditions: ATCC 29213, 18 h, read-out: IZ; method in brief: as §1
Staphylococcus aureus [29] = experiment: Antibacterial activity against Staphylococcus aureus NCTC 4163 after 18 hrs by serial agar dilution method; assay type: functional; conditions: NCTC 4163, 18 h; method in brief: as §4
Staphylococcus aureus [30] = experiment: Antibacterial activity against Staphylococcus aureus ATCC 25923 at 400 ug/disc after 18 hrs by disc diffusion assay; assay type: functional; conditions: ATCC 25923, 18 h, read-out: IZ; method in brief: as §1
Candida albicans [31] = experiment: Antifungal activity against Candida albicans ATCC 90028 after 24 hrs by serial agar dilution method; assay type: functional; conditions: ATCC 90028, 24 h; method in brief: as §2
[32] = system: Bordetella bronchiseptica; experiment: Antibacterial activity against Bordetella bronchiseptica ATCC 4617 at 400 ug/disc after 18 hrs by disc diffusion assay; assay type: functional, organism-based; method in brief: as §1
Bacillus cereus [33] = experiment: Antibacterial activity against Bacillus cereus ATCC 11778 at 400 ug/disc after 18 hrs by disc diffusion assay; assay type: functional; conditions: ATCC 11778, 18 h, read-out: IZ; method in brief: as §1

Structure (SMILES)	zone of inhibition at 400 µg/disc (Staphylococcus aureus [1]) [mm]	zone of inhibition at 400 µg/disc (Micrococcus luteus [3]) [mm]	Activity (Pseudomonas aeruginosa [5])	Activity (Escherichia coli [6])	MIC (Micrococcus luteus [8]) [µg/mL]	Activity (Escherichia coli [9])	Activity (Escherichia coli [10])	Activity (Proteus vulgaris)	MIC (Staphylococcus aureus [12]) [µg/mL]	MIC [13] [µg/mL]	MIC (Staphylococcus aureus [14]) [µg/mL]	MIC (Bacillus cereus [15]) [µg/mL]	zone of inhibition at 400 µg/disc [16] [mm]	zone of inhibition at 400 µg/disc (Staphylococcus aureus [18]) [mm]	Activity (Pseudomonas aeruginosa [19])	MIC (Micrococcus luteus [20]) [µg/mL]	MIC (Enterococcus hirae [21]) [µg/mL]	Activity (Pseudomonas aeruginosa [22])	zone of inhibition at 400 µg/disc (Micrococcus luteus [23]) [mm]	MIC (Staphylococcus aureus [24]) [µg/mL]	also measured
CC[C@@]1([C@@H]2O[C@@H]([C@H]3O[C@@](O)(CO)[C@H](C)C[C@@H]3C)C[C@@H]2C)CC[C@H]([C@]2(C)CC[C@]3(C[C@H](O)[C@@H](C)[C@@H]([C@@H](C)[C@@H](OC)[C@H](C)C(=O)OCCN4CCOCC4)O3)O2)O1	23	22	inactive	inactive	12.5 (≈ 15.9 µM)	inactive	inactive	inactive	6.25 (≈ 7.97 µM)	12.5 (≈ 15.9 µM)	12.5 (≈ 15.9 µM)	6.25 (≈ 7.97 µM)	24	23	inactive	25 (≈ 31.9 µM)	50 (≈ 63.8 µM)	inactive	18	6.25 (≈ 7.97 µM)	MIC (Candida parapsilosis [2]): 400 µg/mL (≈ 510 µM); MIC (Candida albicans [4]): 200 µg/mL (≈ 255 µM); zone of inhibition at 400 µg/disc (Candida parapsilosis [7]; Lodderomyces parapsilosis, ATCC 22019, 24 h, read-out: IZ): 14 mm; zone of inhibition at 400 µg/disc (Candida albicans [11]; ATCC 90028, 24 h, read-out: IZ): 17 mm; zone of inhibition at 400 µg/disc (Enterococcus hirae [17]; ATCC 10541, 18 h, read-out: IZ): 13 mm; MIC (Bacillus subtilis [25]): 6.25 µg/mL (≈ 7.97 µM); zone of inhibition at 400 µg/disc (Candida albicans [26]; ATCC 10231, 24 h, read-out: IZ): 18 mm; zone of inhibition at 400 µg/disc (Bacillus subtilis [27]): 27 mm; zone of inhibition at 400 µg/disc (Staphylococcus aureus [28]): 25 mm; MIC (Staphylococcus aureus [29]): 12.5 µg/mL (≈ 15.9 µM); zone of inhibition at 400 µg/disc (Staphylococcus aureus [30]): 20 mm; MIC (Candida albicans [31]): 200 µg/mL (≈ 255 µM); Activity [32]: inactive; zone of inhibition at 400 µg/disc (Bacillus cereus [33]): 25 mm
CC[C@@]1([C@@H]2O[C@@H]([C@H]3O[C@@](O)(CO)[C@H](C)C[C@@H]3C)C[C@@H]2C)CC[C@H]([C@]2(C)CC[C@]3(C[C@H](O)[C@@H](C)[C@@H]([C@@H](C)[C@@H](OC)[C@H](C)C(=O)O)O3)O2)O1 [MONENSIN]	22	12	inactive	inactive	2 (≈ 2.98 µM)	inactive	inactive	inactive	1 (≈ 1.49 µM)	2 (≈ 2.98 µM)	2 (≈ 2.98 µM)	2 (≈ 2.98 µM)	15	20	inactive	4 (≈ 5.96 µM)	12.5 (≈ 18.6 µM)	inactive	12	1 (≈ 1.49 µM)	Activity (Candida parapsilosis [7]): inactive; Activity (Candida albicans [11]): inactive; Activity (Enterococcus hirae [17]): inactive; MIC (Bacillus subtilis [25]): 1 µg/mL (≈ 1.49 µM); Activity (Candida albicans [26]): inactive; zone of inhibition at 400 µg/disc (Bacillus subtilis [27]): 22 mm; zone of inhibition at 400 µg/disc (Staphylococcus aureus [28]): 18 mm; MIC (Staphylococcus aureus [29]): 2 µg/mL (≈ 2.98 µM); zone of inhibition at 400 µg/disc (Staphylococcus aureus [30]): 22 mm; Activity [32]: inactive; zone of inhibition at 400 µg/disc (Bacillus cereus [33]): 18 mm
